# Experimental data published in ChEMBL document CHEMBL2021766, “Antiplasmodial activity of novel keto-enamine chalcone-chloroquine based hybrid pharmacophores” (Bioorg Med Chem, 2012).
# System: Plasmodium yoelii
# Assay: Antimalarial activity against chloroquine-resistant Plasmodium yoelii N-67 infected Swiss mouse assessed as suppression of parasitemia at 20 mg/kg/day, po qd for 4 days measured on day 6
# Type: functional
# Details: not given
row,SMILES,inhibition in vivo at 20 mg/kg/day
1,CCN(CC)CCCC(C)Nc1ccnc2cc(Cl)ccc12 (stereo not drawn) [CHLOROQUINE],93.9%

# System: Plasmodium yoelii
# Assay: Antimalarial activity against chloroquine-resistant Plasmodium yoelii N-67 infected Swiss mouse assessed as mean survival time at 100 mg/kg/day, po qd for 4 days
# Type: functional
# Details: not given
# Procedure, shortened: (§1)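 Swiss mice infected with P. yoelii N-67 (1 × 10⁵ parasitized RBC, day 0). Test agents were given as aqueous suspensions with a few drops of Tween 80, orally at 100 mg/kg/day, once daily on days 0–3, to groups of five. Parasitaemia was read from thin blood smears on days 4 and 6. Percent suppression was calculated from group means versus untreated controls. Survival and cure were followed to day 30.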
row,SMILES,MST
1,CCC(C)C1=CC(/C=C/C(=O)c2ccco2)=CC(=C\NCCNc2ccnc3cc(Cl)ccc23)/C1=O (stereo not drawn),17.6 days
2,CCC(C)C1=CC(/C=C/C(=O)c2cccs2)=CC(=C\NCCNc2ccnc3cc(Cl)ccc23)/C1=O (stereo not drawn),18.2 days
3,CC(C)(C)C1=CC(/C=C/C(=O)c2ccc(F)cc2)=CC(=C\NCCNc2ccnc3cc(Cl)ccc23)/C1=O,18.4 days
4,CC(C)(C)C1=CC(/C=C/C(=O)c2ccc(Br)cc2)=CC(=C\NCCNc2ccnc3cc(Cl)ccc23)/C1=O,17.6 days
5,CC1=CC(/C=C/C(=O)c2ccc(C)cc2)=CC(=C\NCCNc2ccnc3cc(Cl)ccc23)/C1=O,17.6 days
6,CC1=CC(/C=C/C(=O)c2ccc(F)cc2)=CC(=C\NCCNc2ccnc3cc(Cl)ccc23)/C1=O,15.6 days

# System: Plasmodium yoelii
# Assay: Antimalarial activity against chloroquine-resistant Plasmodium yoelii N-67 infected Swiss mouse assessed as suppression of parasitemia at 10 mg/kg/day, po qd for 4 days measured on day 6
# Type: functional
# Details: not given
row,SMILES,inhibition in vivo at 10 mg/kg/day
1,CCN(CC)CCCC(C)Nc1ccnc2cc(Cl)ccc12 (stereo not drawn) [CHLOROQUINE],93.6%

# System: not listed separately
# Assay: Selectivity index, ratio of CC50 for monkey Vero cells to IC50 for chloroquine-sensitive ring stage Plasmodium falciparum 3D7
# Type: functional
# Details: not given
# Procedure, shortened: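 Vero cells exposed to dilutions of test agents for 72 h; MTT read-out (modified Mosmann method); CC50 by non-linear regression. Ratio taken against the 3D7 IC50 from SYBR Green-I assay.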
row,SMILES,Ratio CC50/IC50
1,CCC(C)C1=CC(/C=C/C(=O)c2ccco2)=CC(=C\NCCNc2ccnc3cc(Cl)ccc23)/C1=O (stereo not drawn),1138.22
2,CCC(C)C1=CC(/C=C/C(=O)c2cccs2)=CC(=C\NCCNc2ccnc3cc(Cl)ccc23)/C1=O (stereo not drawn),1373.63
3,CC(C)(C)C1=CC(/C=C/C(=O)c2ccc(F)cc2)=CC(=C\NCCNc2ccnc3cc(Cl)ccc23)/C1=O,1499.3
4,CC(C)(C)C1=CC(/C=C/C(=O)c2ccc(Br)cc2)=CC(=C\NCCNc2ccnc3cc(Cl)ccc23)/C1=O,1883.62
5,CC1=CC(/C=C/C(=O)c2ccc(C)cc2)=CC(=C\NCCNc2ccnc3cc(Cl)ccc23)/C1=O,1034.23
6,CC1=CC(/C=C/C(=O)c2ccc(F)cc2)=CC(=C\NCCNc2ccnc3cc(Cl)ccc23)/C1=O,1034.23

# System: Plasmodium yoelii
# Assay: Antimalarial activity against chloroquine-resistant Plasmodium yoelii N-67 infected Swiss mouse assessed as suppression of parasitemia at 100 mg/kg/day, po qd for 4 days measured on day 6
# Type: functional
# Details: not given
# Procedure, shortened: as §1
row,SMILES,inhibition in vivo at 100 mg/kg/day
1,CCC(C)C1=CC(/C=C/C(=O)c2ccco2)=CC(=C\NCCNc2ccnc3cc(Cl)ccc23)/C1=O (stereo not drawn),85.8%
2,CCC(C)C1=CC(/C=C/C(=O)c2cccs2)=CC(=C\NCCNc2ccnc3cc(Cl)ccc23)/C1=O (stereo not drawn),86.7%
3,CC(C)(C)C1=CC(/C=C/C(=O)c2ccc(F)cc2)=CC(=C\NCCNc2ccnc3cc(Cl)ccc23)/C1=O,97%
4,CC(C)(C)C1=CC(/C=C/C(=O)c2ccc(Br)cc2)=CC(=C\NCCNc2ccnc3cc(Cl)ccc23)/C1=O,96.7%
5,CC1=CC(/C=C/C(=O)c2ccc(C)cc2)=CC(=C\NCCNc2ccnc3cc(Cl)ccc23)/C1=O,88.7%
6,CC1=CC(/C=C/C(=O)c2ccc(F)cc2)=CC(=C\NCCNc2ccnc3cc(Cl)ccc23)/C1=O,83.5%

# System: Plasmodium yoelii
# Assay: Antimalarial activity against chloroquine-resistant Plasmodium yoelii N-67 infected Swiss mouse assessed as mean survival time at 20 mg/kg/day, po qd for 4 days
# Type: functional
# Details: not given
row,SMILES,MST
1,CCN(CC)CCCC(C)Nc1ccnc2cc(Cl)ccc12 (stereo not drawn) [CHLOROQUINE],>28 days

# System: Plasmodium yoelii
# Assay: Antimalarial activity against chloroquine-resistant Plasmodium yoelii N-67 infected Swiss mouse assessed as suppression of parasitemia at 100 mg/kg/day, po qd for 4 days measured on day 4
# Type: functional
# Details: N-67, 96 h
# Procedure, shortened: as §1
row,SMILES,inhibition in vivo at 100 mg/kg/day
1,CCC(C)C1=CC(/C=C/C(=O)c2ccco2)=CC(=C\NCCNc2ccnc3cc(Cl)ccc23)/C1=O (stereo not drawn),99.5%
2,CCC(C)C1=CC(/C=C/C(=O)c2cccs2)=CC(=C\NCCNc2ccnc3cc(Cl)ccc23)/C1=O (stereo not drawn),99.4%
3,CC(C)(C)C1=CC(/C=C/C(=O)c2ccc(F)cc2)=CC(=C\NCCNc2ccnc3cc(Cl)ccc23)/C1=O,99.9%
4,CC(C)(C)C1=CC(/C=C/C(=O)c2ccc(Br)cc2)=CC(=C\NCCNc2ccnc3cc(Cl)ccc23)/C1=O,99.9%
5,CC1=CC(/C=C/C(=O)c2ccc(C)cc2)=CC(=C\NCCNc2ccnc3cc(Cl)ccc23)/C1=O,99.8%
6,CC1=CC(/C=C/C(=O)c2ccc(F)cc2)=CC(=C\NCCNc2ccnc3cc(Cl)ccc23)/C1=O,99.5%

# System: Plasmodium yoelii
# Assay: Antimalarial activity against chloroquine-resistant Plasmodium yoelii N-67 infected Swiss mouse assessed as suppression of parasitemia at 10 mg/kg/day, po qd for 4 days measured on day 4
# Type: functional
# Details: N-67, 96 h
row,SMILES,inhibition in vivo at 10 mg/kg/day
1,CCN(CC)CCCC(C)Nc1ccnc2cc(Cl)ccc12 (stereo not drawn) [CHLOROQUINE],99%

# System: Plasmodium yoelii
# Assay: Inhibition of beta-hematin formation in Plasmodium yoelii infected Swiss mouse plasma using hemin as substrate after 16 hrs by spectrophotometry
# Type: functional
# Details: not given
# Procedure, shortened: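 Plasma taken by cardiac puncture into 2.0% citrate from male Swiss mice (15–20 g) infected with 1 × 10^5 P. yoelii RBCs, at about 50% parasitemia. Mix: 100 mM sodium acetate pH 5.1, 50 µL plasma, 100 µM hemin, compound, in triplicate, 37 °C for 16 h with shaking. Pellet washed in Tris–HCl pH 7.4 with 2.5% SDS. IC50 = 50% inhibition; three experiments in triplicate.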
row,SMILES,IC50
1,CCC(C)C1=CC(/C=C/C(=O)c2ccco2)=CC(=C\NCCNc2ccnc3cc(Cl)ccc23)/C1=O (stereo not drawn),2.89 µg/mL
2,CCC(C)C1=CC(/C=C/C(=O)c2cccs2)=CC(=C\NCCNc2ccnc3cc(Cl)ccc23)/C1=O (stereo not drawn),2.62 µg/mL
3,CC(C)(C)C1=CC(/C=C/C(=O)c2ccc(F)cc2)=CC(=C\NCCNc2ccnc3cc(Cl)ccc23)/C1=O,13.8 µg/mL
4,CC(C)(C)C1=CC(/C=C/C(=O)c2ccc(Br)cc2)=CC(=C\NCCNc2ccnc3cc(Cl)ccc23)/C1=O,21.9 µg/mL
5,CC1=CC(/C=C/C(=O)c2ccc(C)cc2)=CC(=C\NCCNc2ccnc3cc(Cl)ccc23)/C1=O,2.91 µg/mL
6,CC1=CC(/C=C/C(=O)c2ccc(F)cc2)=CC(=C\NCCNc2ccnc3cc(Cl)ccc23)/C1=O,2.91 µg/mL
7,CCN(CC)CCCC(C)Nc1ccnc2cc(Cl)ccc12 (stereo not drawn) [CHLOROQUINE],3.65 µg/mL

# System: Plasmodium falciparum
# Assay: Antimalarial activity against chloroquine-sensitive ring stage Plasmodium falciparum 3D7 after 72 hrs by SYBR Green-I assay
# Type: functional, organism-based
# Details: 3D7, 72 h
# Procedure, shortened: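 Asynchronous P. falciparum 3D7 culture (over 80% ring stages), 1.0% parasitized cell suspension at 0.8% parasitaemia, incubated with twofold serial dilutions at 37 °C, 5% CO2/air, 72 h. Lysis buffer with 1× SYBR Green-I added, 1 h at 37 °C. Fluorescence read at 485/530 nm excitation/emission. IC50 from triplicate experiments.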
row,SMILES,IC50
1,CCC(C)C1=CC(/C=C/C(=O)c2ccco2)=CC(=C\NCCNc2ccnc3cc(Cl)ccc23)/C1=O (stereo not drawn),0.00709 µg/mL
2,CCC(C)C1=CC(/C=C/C(=O)c2cccs2)=CC(=C\NCCNc2ccnc3cc(Cl)ccc23)/C1=O (stereo not drawn),0.0091 µg/mL
3,CC(C)(C)C1=CC(/C=C/C(=O)c2ccc(F)cc2)=CC(=C\NCCNc2ccnc3cc(Cl)ccc23)/C1=O,0.00719 µg/mL
4,CC(C)(C)C1=CC(/C=C/C(=O)c2ccc(Br)cc2)=CC(=C\NCCNc2ccnc3cc(Cl)ccc23)/C1=O,0.00464 µg/mL
5,CC1=CC(/C=C/C(=O)c2ccc(C)cc2)=CC(=C\NCCNc2ccnc3cc(Cl)ccc23)/C1=O,0.00975 µg/mL
6,CC1=CC(/C=C/C(=O)c2ccc(F)cc2)=CC(=C\NCCNc2ccnc3cc(Cl)ccc23)/C1=O,0.0109 µg/mL

# System: Plasmodium yoelii
# Assay: Antimalarial activity against chloroquine-resistant Plasmodium yoelii N-67 infected Swiss mouse assessed as mean survival time at 10 mg/kg/day, po qd for 4 days
# Type: functional
# Details: not given
row,SMILES,MST
1,CCN(CC)CCCC(C)Nc1ccnc2cc(Cl)ccc12 (stereo not drawn) [CHLOROQUINE],13.6 days

# System: Plasmodium yoelii
# Assay: Antimalarial activity against chloroquine-resistant Plasmodium yoelii N-67 infected Swiss mouse assessed as suppression of parasitemia at 20 mg/kg/day, po qd for 4 days measured on day 4
# Type: functional
# Details: N-67, 96 h
row,SMILES,inhibition in vivo at 20 mg/kg/day
1,CCN(CC)CCCC(C)Nc1ccnc2cc(Cl)ccc12 (stereo not drawn) [CHLOROQUINE],99%
